ChEMBL document CHEMBL1145255, “Synthesis and antifungal activity of 5-arylamino-4,7-dioxobenzo[b]thiophenes” (2005)
Values after ≈ are worked out from the molar mass of the structure shown.

Experiments:
Assay type in all cases: functional
Pichia kudriavzevii = experiment: In vitro minimum inhibitory concentration against Candida krusei Berkout KCCM 11655 strain at 37 degree C after 1 day of treatment; details: KCCM 11655, 24 h
In short: (§1)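 Two-fold broth dilution MIC in modified Sabouraud dextrose broth, inoculum about 1 × 10⁵ cells/mL, incubated at 37 °C. MIC was read after 1 day for the Candida species and after 2 days for A. niger.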

Aspergillus niger = experiment: In vitro minimum inhibitory concentration against Aspergillus niger KCTC 1231 strain at 37 degree C after 2 day of treatment; details: KCTC 1231, 48 h; in short: as §1
Candida albicans = experiment: In vitro minimum inhibitory concentration against Candida albicans Berkout KCCM 50235 strain at 37 degree C after 1 day of treatment; details: KCCM 50235, 24 h; in short: as §1
Candida tropicalis = experiment: In vitro minimum inhibitory concentration against Candida tropicalis Berkout KCCM 50662 strain at 37 degree C after 1 day of treatment; details: KCCM 50662, 24 h; in short: as §1

Row | SMILES | MIC (Pichia kudriavzevii) [µg/mL] | MIC (Aspergillus niger) [µg/mL] | MIC (Candida albicans) [µg/mL] | MIC (Candida tropicalis) [µg/mL]
1 | COC(=O)c1cc2c(s1)C(=O)C(Cl)=C(Nc1ccc(O)cc1)C2=O | 6.3 (≈ 17.3 µM) | 50 (≈ 137 µM) | 12.5 (≈ 34.4 µM) | 0.8 (≈ 2.2 µM)
2 | O=C1C(Nc2ccc(O)cc2)=C(Cl)C(=O)c2sc(CO)cc21 | > 50 | > 50 | > 50 | 25 (≈ 74.5 µM)
3 | COC(=O)c1cc2c(s1)C(=O)C=C(Nc1ccc(OC)cc1)C2=O | 25 (≈ 72.8 µM) | > 50 | > 50 | 6.3 (≈ 18.3 µM)
4 | Nc1nc(=O)[nH]cc1F [FLUCYTOSINE] | 6.3 (≈ 48.8 µM) | 12.5 (≈ 96.8 µM) | 6.3 (≈ 48.8 µM) | 12.5 (≈ 96.8 µM)
5 | O=C1C(Nc2ccc(Cl)cc2)=CC(=O)c2sc(CO)cc21 | > 25 | 25 (≈ 78.2 µM) | > 50 | 12.5 (≈ 39.1 µM)
6 | COC(=O)c1cc2c(s1)C(=O)C=C(Nc1ccc(C(F)(F)F)cc1)C2=O | 1.6 (≈ 4.2 µM) | 50 (≈ 131 µM) | 50 (≈ 131 µM) | 12.5 (≈ 32.8 µM)
7 | COC(=O)c1cc2c(s1)C(=O)C(Cl)=C(Nc1ccc(C)cc1)C2=O | 25 (≈ 69.1 µM) | 50 (≈ 138 µM) | 0.8 (≈ 2.21 µM) | 12.5 (≈ 34.5 µM)
8 | COC(=O)c1cc2c(s1)C(=O)C(Cl)=C(Nc1ccc(OC)cc1)C2=O | 3.2 (≈ 8.47 µM) | 50 (≈ 132 µM) | 3.2 (≈ 8.47 µM) | 6.3 (≈ 16.7 µM)
9 | COC(=O)c1cc2c(s1)C(=O)C(Cl)=C(Nc1ccc(F)cc1)C2=O | 25 (≈ 68.3 µM) | 12.5 (≈ 34.2 µM) | 12.5 (≈ 34.2 µM) | 6.3 (≈ 17.2 µM)
10 | COC(=O)c1cc2c(s1)C(=O)C=C(Nc1ccc(O)cc1)C2=O | 12.5 (≈ 38 µM) | 50 (≈ 152 µM) | 50 (≈ 152 µM) | 0.4 (≈ 1.21 µM)
11 | COC(=O)c1cc2c(s1)C(=O)C=C(Nc1ccccc1)C2=O | 12.5 (≈ 39.9 µM) | 50 (≈ 160 µM) | 50 (≈ 160 µM) | 6.3 (≈ 20.1 µM)
12 | COC(=O)c1cc2c(s1)C(=O)C(Cl)=C(Nc1ccccc1)C2=O | 6.3 (≈ 18.1 µM) | 12.5 (≈ 35.9 µM) | 0.8 (≈ 2.3 µM) | 3.2 (≈ 9.2 µM)
13 | O=C1C(Nc2ccc(F)cc2)=C(Cl)C(=O)c2sc(CO)cc21 | 1.6 (≈ 4.74 µM) | 50 (≈ 148 µM) | 12.5 (≈ 37 µM) | 0.4 (≈ 1.18 µM)
14 | COC(=O)c1cc2c(s1)C(=O)C=C(Nc1ccc(I)cc1)C2=O | 6.3 (≈ 14.3 µM) | 50 (≈ 114 µM) | 50 (≈ 114 µM) | 0.2 (≈ 0.455 µM)
15 | O=C1C(Nc2ccccc2)=CC(=O)c2sc(CO)cc21 | 6.3 (≈ 22.1 µM) | 0.8 (≈ 2.8 µM) | 50 (≈ 175 µM) | 0.8 (≈ 2.8 µM)
16 | COC(=O)c1cc2c(s1)C(=O)C(Cl)=C(Nc1ccc(I)cc1)C2=O | 25 (≈ 52.8 µM) | 3.2 (≈ 6.76 µM) | 6.3 (≈ 13.3 µM) | 1.6 (≈ 3.38 µM)
17 | O=C1C(Nc2ccc(Br)cc2)=CC(=O)c2sc(CO)cc21 | 3.2 (≈ 8.79 µM) | 3.2 (≈ 8.79 µM) | 50 (≈ 137 µM) | 12.5 (≈ 34.3 µM)
18 | COC(=O)c1cc2c(s1)C(=O)C(Cl)=C(Nc1ccc(Br)cc1)C2=O | 25 (≈ 58.6 µM) | 25 (≈ 58.6 µM) | 0.8 (≈ 1.87 µM) | 3.2 (≈ 7.5 µM)
19 | O=C1C(Nc2ccc(Cl)cc2)=C(Cl)C(=O)c2sc(CO)cc21 | 1.6 (≈ 4.52 µM) | > 50 | 12.5 (≈ 35.3 µM) | 0.4 (≈ 1.13 µM)
20 | COC(=O)c1cc2c(s1)C(=O)C(Cl)=C(Nc1ccc(C(F)(F)F)cc1)C2=O | 25 (≈ 60.1 µM) | 50 (≈ 120 µM) | 12.5 (≈ 30.1 µM) | 1.6 (≈ 3.85 µM)

Continued, values first:

Row | MIC (Pichia kudriavzevii) [µg/mL] | MIC (Aspergillus niger) [µg/mL] | MIC (Candida albicans) [µg/mL] | MIC (Candida tropicalis) [µg/mL] | SMILES
21 | 12.5 (≈ 35.4 µM) | 0.8 (≈ 2.26 µM) | 0.8 (≈ 2.26 µM) | 0.8 (≈ 2.26 µM) | O=C1C(Nc2ccc(C(F)(F)F)cc2)=CC(=O)c2sc(CO)cc21
22 | > 25 | 25 (≈ 82.4 µM) | 50 (≈ 165 µM) | 12.5 (≈ 41.2 µM) | O=C1C(Nc2ccc(F)cc2)=CC(=O)c2sc(CO)cc21
23 | 3.2 (≈ 8.25 µM) | 50 (≈ 129 µM) | 50 (≈ 129 µM) | 0.4 (≈ 1.03 µM) | O=C1C(Nc2ccc(C(F)(F)F)cc2)=C(Cl)C(=O)c2sc(CO)cc21
24 | 25 (≈ 65.4 µM) | 25 (≈ 65.4 µM) | 12.5 (≈ 32.7 µM) | 6.3 (≈ 16.5 µM) | COC(=O)c1cc2c(s1)C(=O)C(Cl)=C(Nc1ccc(Cl)cc1)C2=O
25 | 25 (≈ 71.9 µM) | 50 (≈ 144 µM) | 50 (≈ 144 µM) | 6.3 (≈ 18.1 µM) | COC(=O)c1cc2c(s1)C(=O)C=C(Nc1ccc(Cl)cc1)C2=O
26 | 25 (≈ 83.5 µM) | 3.2 (≈ 10.7 µM) | > 50 | 25 (≈ 83.5 µM) | Cc1ccc(NC2=CC(=O)c3sc(CO)cc3C2=O)cc1
27 | 1.6 (≈ 3.59 µM) | 50 (≈ 112 µM) | 50 (≈ 112 µM) | 1.6 (≈ 3.59 µM) | O=C1C(Nc2ccc(I)cc2)=C(Cl)C(=O)c2sc(CO)cc21
28 | 25 (≈ 60.8 µM) | 3.2 (≈ 7.78 µM) | 50 (≈ 122 µM) | 1.6 (≈ 3.89 µM) | O=C1C(Nc2ccc(I)cc2)=CC(=O)c2sc(CO)cc21
29 | 6.3 (≈ 19.2 µM) | 50 (≈ 153 µM) | 50 (≈ 153 µM) | 3.2 (≈ 9.78 µM) | COC(=O)c1cc2c(s1)C(=O)C=C(Nc1ccc(C)cc1)C2=O
30 | 3.2 (≈ 9.15 µM) | 50 (≈ 143 µM) | 25 (≈ 71.5 µM) | 1.6 (≈ 4.57 µM) | COc1ccc(NC2=C(Cl)C(=O)c3sc(CO)cc3C2=O)cc1
31 | 1.6 (≈ 5 µM) | 12.5 (≈ 39.1 µM) | 6.3 (≈ 19.7 µM) | 3.2 (≈ 10 µM) | O=C1C(Nc2ccccc2)=C(Cl)C(=O)c2sc(CO)cc21
32 | 12.5 (≈ 31.9 µM) | 50 (≈ 127 µM) | 50 (≈ 127 µM) | 0.2 (≈ 0.51 µM) | COC(=O)c1cc2c(s1)C(=O)C=C(Nc1ccc(Br)cc1)C2=O
33 | 0.8 (≈ 2.01 µM) | 50 (≈ 125 µM) | 50 (≈ 125 µM) | 0.8 (≈ 2.01 µM) | O=C1C(Nc2ccc(Br)cc2)=C(Cl)C(=O)c2sc(CO)cc21
34 | > 50 | > 50 | > 50 | 25 (≈ 113 µM) | COC(=O)c1cc2c(s1)C(=O)C=CC2=O
35 | 50 (≈ 257 µM) | 50 (≈ 257 µM) | > 50 | 25 (≈ 129 µM) | O=C1C=CC(=O)c2sc(CO)cc21
36 | 25 (≈ 79.3 µM) | 3.2 (≈ 10.1 µM) | 3.2 (≈ 10.1 µM) | 0.8 (≈ 2.54 µM) | COc1ccc(NC2=CC(=O)c3sc(CO)cc3C2=O)cc1
37 | 0.8 (≈ 2.4 µM) | 50 (≈ 150 µM) | 50 (≈ 150 µM) | 1.6 (≈ 4.79 µM) | Cc1ccc(NC2=C(Cl)C(=O)c3sc(CO)cc3C2=O)cc1
38 | 25 (≈ 75.5 µM) | > 50 | > 50 | 25 (≈ 75.5 µM) | COC(=O)c1cc2c(s1)C(=O)C=C(Nc1ccc(F)cc1)C2=O
39 | 12.5 (≈ 41.5 µM) | 0.8 (≈ 2.65 µM) | 0.8 (≈ 2.65 µM) | 0.8 (≈ 2.65 µM) | O=C1C(Nc2ccc(O)cc2)=CC(=O)c2sc(CO)cc21
